Assay results reported in ChEMBL document CHEMBL1146064, “Design, synthesis, and biological evaluation of semicarbazide-sensitive amine oxidase (SSAO) inhibitors with anti-inflammatory activity” (J Med Chem, 2006).

Columns and labels:
[1] = molecular target: T1, Amine oxidase [copper-containing] 3 (Rattus norvegicus, UniProt O08590); assay: Inhibition of SSAO in rat lung
T1 sequence (O08590 whole entry): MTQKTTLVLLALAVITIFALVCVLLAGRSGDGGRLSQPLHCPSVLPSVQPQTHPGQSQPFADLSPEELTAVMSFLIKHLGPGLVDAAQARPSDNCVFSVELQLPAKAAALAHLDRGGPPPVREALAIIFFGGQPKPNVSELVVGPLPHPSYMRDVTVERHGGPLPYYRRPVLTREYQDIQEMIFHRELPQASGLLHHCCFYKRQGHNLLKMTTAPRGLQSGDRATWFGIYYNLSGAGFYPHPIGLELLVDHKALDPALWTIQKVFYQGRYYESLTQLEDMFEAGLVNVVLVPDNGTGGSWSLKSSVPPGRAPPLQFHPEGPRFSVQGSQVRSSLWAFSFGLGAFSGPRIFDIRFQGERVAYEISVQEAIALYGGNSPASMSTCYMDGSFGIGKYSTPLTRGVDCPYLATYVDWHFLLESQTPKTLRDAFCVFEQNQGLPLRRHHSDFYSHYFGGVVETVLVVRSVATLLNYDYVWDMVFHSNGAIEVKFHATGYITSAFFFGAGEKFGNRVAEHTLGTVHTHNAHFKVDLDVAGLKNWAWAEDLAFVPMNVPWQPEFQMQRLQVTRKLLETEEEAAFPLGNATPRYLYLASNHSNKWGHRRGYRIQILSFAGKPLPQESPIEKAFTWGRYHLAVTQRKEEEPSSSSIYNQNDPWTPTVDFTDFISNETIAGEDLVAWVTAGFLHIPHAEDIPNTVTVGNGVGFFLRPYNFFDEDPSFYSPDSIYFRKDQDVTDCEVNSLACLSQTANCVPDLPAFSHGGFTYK
Method in brief: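 Enzyme source is a rat lung homogenate: tissue homogenized 1:20 (w/v) in 10 mM potassium phosphate pH 7.8, then spun at 10000g for 10 min at 4 °C. Reaction stopped with citric acid, toluene/ethyl acetate extract counted by scintillation. IC50 taken from background-corrected dose-response curves (10^-3 to 10^-10 M).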

[2] = molecular target: T2, Amine oxidase [flavin-containing] A (Homo sapiens, UniProt P21397); assay: Inhibition of recombinant human MAO-A
T2 sequence (P21397 whole entry): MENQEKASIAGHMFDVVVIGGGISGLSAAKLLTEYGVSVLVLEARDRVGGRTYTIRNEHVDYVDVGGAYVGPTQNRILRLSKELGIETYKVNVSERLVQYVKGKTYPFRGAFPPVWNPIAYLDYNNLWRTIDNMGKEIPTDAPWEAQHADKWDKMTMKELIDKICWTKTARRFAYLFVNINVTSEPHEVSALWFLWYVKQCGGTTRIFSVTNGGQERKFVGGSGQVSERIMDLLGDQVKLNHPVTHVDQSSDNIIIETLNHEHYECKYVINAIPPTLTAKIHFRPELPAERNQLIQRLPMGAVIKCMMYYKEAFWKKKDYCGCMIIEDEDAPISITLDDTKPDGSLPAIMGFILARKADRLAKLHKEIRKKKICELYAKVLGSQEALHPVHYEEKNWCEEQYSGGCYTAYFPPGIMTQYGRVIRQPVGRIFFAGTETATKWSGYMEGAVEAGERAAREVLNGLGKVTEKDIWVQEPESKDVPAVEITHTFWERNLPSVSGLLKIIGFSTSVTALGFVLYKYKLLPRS
Method in brief: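 Recombinant human MAO-A measured with a coupled colorimetric assay. IC50 fitted from inhibition curves over 10^-3 to 10^-10 M inhibitor.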

[3] = molecular target: T3, Amine oxidase [flavin-containing] B (Homo sapiens, UniProt P27338); assay: Inhibition of recombinant human MAO-B
T3 sequence (P27338 whole entry): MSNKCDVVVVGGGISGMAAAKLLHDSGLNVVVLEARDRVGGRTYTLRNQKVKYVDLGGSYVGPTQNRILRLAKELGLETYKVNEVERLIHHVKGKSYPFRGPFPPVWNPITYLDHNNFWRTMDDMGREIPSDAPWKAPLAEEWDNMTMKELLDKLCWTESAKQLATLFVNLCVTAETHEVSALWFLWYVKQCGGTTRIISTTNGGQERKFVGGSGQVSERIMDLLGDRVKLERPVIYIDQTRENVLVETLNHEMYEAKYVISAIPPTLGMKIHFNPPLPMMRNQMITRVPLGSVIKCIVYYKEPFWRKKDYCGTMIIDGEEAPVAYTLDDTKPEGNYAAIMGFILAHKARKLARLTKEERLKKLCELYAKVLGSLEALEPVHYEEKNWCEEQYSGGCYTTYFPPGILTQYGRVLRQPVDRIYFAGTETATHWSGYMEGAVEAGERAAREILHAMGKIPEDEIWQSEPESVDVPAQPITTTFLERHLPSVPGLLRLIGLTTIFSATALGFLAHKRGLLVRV

[4] = Half life in Sprague-Dawley rat at 5 mg/kg, po; format: ADME, organism-based; set-up: dose 5 mg/kg, route oral; details: in vivo
Method in brief: (§1)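 Single oral dose of 5.0 mg/kg given to cannulated female Sprague Dawley rats, then plasma concentrations followed over time. Parameters come from noncompartmental analysis and are reported as mean ± SD (n = 3).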

[5] = Tmax in Sprague-Dawley rat at 5 mg/kg, po; format: ADME, organism-based; set-up: dose 5 mg/kg, route oral; details: in vivo; method in brief: as §1
[6] = Cmax in Sprague-Dawley rat at 5 mg/kg, po; format: ADME, organism-based; set-up: dose 5 mg/kg, route oral; details: in vivo; method in brief: as §1
[7] = AUC in Sprague-Dawley rat at 5 mg/kg, po; format: ADME, organism-based; set-up: dose 5 mg/kg, route oral; details: plasma; method in brief: as §1
[8] = AUC (infinity) in Sprague-Dawley rat at 5 mg/kg, po; format: ADME, organism-based; set-up: time infinity, dose 5 mg/kg, route oral; details: plasma; method in brief: as §1

Structure (SMILES) | IC50 [1] | further results
C=C(CNNC(C)C)c1ccc(F)cc1 | > 1000 nM | –
C=C(CNN)c1ccc(F)cc1 | 6.1 nM | IC50 [2]: 6000 nM
C=C(CN(N)Cc1ccccc1)c1ccc(F)cc1 | > 1000 nM | –
C=C(CNNCc1ccccc1)c1ccc(F)cc1 | > 1000 nM | –
C=C(CN(C)N)c1ccc(F)cc1 | 240 nM | –
C=C(CN(N)CC)c1ccc(F)cc1 | 630 nM | –
C=C(CN(N)C(C)C)c1ccc(F)cc1 | 420 nM | –

Stronger by IC50 [1], values ahead:

IC50 [1] | Structure (SMILES) | further results
1.7 nM | C=C(CNNC)c1ccc(F)cc1 | –
2 nM | C=C(CNN)c1ccccc1.Cl | IC50 [2]: 1300 nM; IC50 [3]: 71 µM; half-life [4]: 677 min; Tmax [5]: 30 min; Cmax [6]: 366 ng/mL; AUC [7]: 1340 ng·h/mL; AUC(0-inf) [8]: 3310 ng·h/mL
3 nM | C=C(CNN)c1ccc(Cl)cc1 | –
2.3 nM | C=C(CNNCC)c1ccc(F)cc1 | –
4 nM | C=C(CNN)c1ccccc1C | IC50 [2]: 2000 nM; IC50 [3]: 90 µM
5 nM | NNC/C(=C/F)c1ccccc1 | –
